# Laboratory results from ChEMBL document CHEMBL3244290, “N-Alkyl derivatives of (+/-)-alpha-methyldopamine” (J Med Chem, 1979).
# The source made the active and inactive calls. The calls are words filed in the database; no cut-off is given here.
# Key:
# [1] = organism: Rattus norvegicus; test: Toxicity in Sprague-Dawley rat assessed as hyperactivity treated intra-accumbens injection pretreated with aceperone; assay type: organism-based; settings: in vivo, other
# In short: (§1)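 Male Sprague-Dawley rats (250 ± 25 g) with stereotaxic guide cannulae aimed at the nucleus accumbens. Tested 10–14 days after surgery with a bilateral 1 μL infusion over 60 s; each rat used once and placement checked histologically. Locomotion counted by photocell cage. Stereotypy scored, where 3–4 = biting, gnawing or licking. Pretreatments given ip: α-methyl-p-tyrosine 250 mg/kg 6 h before, or haloperidol 0.1, propranolol 5 or aceperone 2.5 mg/kg 30 min before.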
# [2] = tested on: Canis familiaris; test: Increase in heart rate in dog assessed as beats at 30 ug/kg, iv by cardiotachometer; assay type: functional, Canis lupus familiaris
# In short: (§2)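 Anaesthetised dog (barbital 200 mg/kg). Compounds given intravenously, highest dose tested 1.0 mg/kg. Blood pressure recorded from the right femoral artery and heart rate by cardiometer. Resting heart rate, blood pressure and positive chronotropic responses were assessed after dosing. Doses calculated as free base.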
# [3] = tested on: Mus musculus; test: Toxicity in albino B.K.W mouse assessed as circling behaviour at 20 to 80 mg/kg, sc; assay type: organism-based; design: dose 20-80 mg/kg, route subcutaneous; settings: in vivo
# In short: (§3)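 Mice dosed subcutaneously at 20, 40 and 80 mg/kg in 1 mL/kg, doses as free base. Climbing scored as all four paws on the wire, giving a climbing index (% time over 30 min after the first climb) and the maximum time of a single climb. Circling was tested in mice with a unilateral caudate-putamen electrolesion, pre-selected for circling of 7 or more revolutions/2 min in response to apomorphine. Stereotypy was also recorded.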
# [4] = tested on: Mus musculus; test: Toxicity in albino B.K.W mouse assessed as climbing behaviour at 20 to 80 mg/kg, sc; assay type: organism-based; design: dose 20-80 mg/kg, route subcutaneous; settings: in vivo; in short: as §3
# [5] = organism: Canis lupus familiaris; test: Inhibition of electric stimulated dog right cardioaccelerator nerve; assay type: functional
# In short: (§4)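 Dog cardioaccelerator nerve preparation under barbital (200 mg/kg) anaesthesia. Compounds given intravenously up to 1.0 mg/kg. Positive chronotropic responses read by cardiometer, with blood pressure taken from the right femoral artery.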
# [6] = organism: Rattus norvegicus; test: Toxicity in Sprague-Dawley rat assessed as hyperactivity treated intra-accumbens injection pretreated with alpha-methyl-p-tyrosine; assay type: organism-based; settings: in vivo, other; in short: as §1
# [7] = tested on: Canis familiaris; test: Inhibition of apomorphine-induced emesis in dog at 2 mg/kg, sc; assay type: functional, organism-based; design: dose 2 mg/kg; settings: Canis lupus familiaris
# In short: (§5)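 Unanaesthetised dogs. For emesis, compound given sc and dogs watched 45 min for an emetic response. For antagonism, compound given sc and apomorphine 100 μg/kg 15 min later.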
# [8] = organism: Rattus norvegicus; test: Toxicity in Sprague-Dawley rat assessed as licking up to 50 ug injection into nucleus accumbens; assay type: organism-based; settings: in vivo, other; in short: as §1
# [9] = tested on: Canis familiaris; test: Toxicity in dog assessed as emesis at 2 mg/kg, sc; assay type: organism-based, Canis lupus familiaris; design: dose 2 mg/kg, route subcutaneous; settings: in vivo; in short: as §5
# [10] = organism: Felis catus; test: Inhibition of field stimulation-induced positive chronotrophic response in cat atria; assay type: functional; settings: Cardiac atrium
# [11] = organism: Rattus norvegicus; test: Toxicity in Sprague-Dawley rat assessed as biting up to 50 ug injection into nucleus accumbens; assay type: organism-based; settings: in vivo, other; in short: as §1
# [12] = tested on: Rattus norvegicus; test: Induction of rotation in rat with unilateral denervation of caudate nucleus at 4 mg/kg, sc; assay type: functional, organism-based; design: dose 4 mg/kg
# In short: (§6)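 Rats given a unilateral 6-hydroxydopamine injection into the substantia nigra. Compounds dosed subcutaneously and the rotations they induced were counted. Apomorphine served as the reference.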
# [13] = tested on: Canis familiaris; test: Increase in resting heart rate in dog at […], iv by cardiotachometer; assay type: functional, organism-based; settings: Canis lupus familiaris; in short: as §2
# [14] = organism: Rattus norvegicus; test: Toxicity in Sprague-Dawley rat assessed as hyperactivity treated intra-accumbens injection pretreated with haloperiodol; assay type: organism-based; settings: in vivo, other; in short: as §1
# [15] = Toxicity in pigeon assessed as pecking; settings: columbidae
# In short: (§7)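 Pigeons. Compounds given intramuscularly at up to 4 mg/kg to test induction of pecking. Antagonism of pecking induced by apomorphine (1.62 μM/kg) was also tested, and ED50 values were estimated.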
# [16] = organism: Rattus norvegicus; test: Toxicity in Sprague-Dawley rat assessed as hyperactivity treated bilateral injection into nucleus accumbens; assay type: organism-based; settings: in vivo, other; in short: as §1
# [17] = tested on: Mus musculus; test: Toxicity in albino B.K.W mouse assessed as stereotyped behaviour at 20 to 80 mg/kg, sc; assay type: organism-based; design: dose 20-80 mg/kg, route subcutaneous; settings: in vivo; in short: as §3
# [18] = organism: Rattus norvegicus; test: Toxicity in Sprague-Dawley rat assessed as hyperactivity treated intra-accumbens injection; assay type: organism-based; settings: in vivo, other; in short: as §1
# [19] = organism: Felis catus; test: Inhibition of field stimulation-induced positive ionotrophic response in cat atria; assay type: functional; settings: Cardiac atrium
# [20] = organism: Rattus norvegicus; test: Toxicity in Sprague-Dawley rat assessed as hyperactivity treated intra-accumbens injection pretreated with propranolol; assay type: organism-based; settings: in vivo, other; in short: as §1
# [21] = tested on: Canis familiaris; test: Increase in blood pressure in dog at 30 ug/kg, iv by cardiotachometer; assay type: functional, Canis lupus familiaris; in short: as §2
# [22] = organism: Rattus norvegicus; test: Toxicity in Sprague-Dawley rat assessed as gnawing up to 50 ug injection into nucleus accumbens; assay type: organism-based; settings: in vivo, other; in short: as §1
# [23] = tested on: Columbidae; test: Inhibition of apomorphine-induced pecking in pigeon at 3 umol/kg; assay type: functional; in short: as §7
# [24] = tested on: Rattus norvegicus; test: Induction of rotation in rat with unilateral denervation of caudate nucleus at 0.25 mg/kg, sc; assay type: functional, organism-based; design: dose 0.25 mg/kg; in short: as §6
# [25] = tested on: Rattus norvegicus; test: Induction of rotation in rat with unilateral denervation of caudate nucleus at 1 mg/kg, sc; assay type: functional, organism-based; design: dose 1 mg/kg; in short: as §6
# [26] = organism: Rattus norvegicus; test: Toxicity in Sprague-Dawley rat assessed as sniffing at 50 ug injection into nucleus accumbens; assay type: organism-based; settings: in vivo, other; in short: as §1
# [27] = organism: Rattus norvegicus; test: Toxicity in Sprague-Dawley rat assessed as locomotor hyperactivity treated bilateral injection into nucleus accumbens at 50 ug; assay type: organism-based; settings: in vivo, other; in short: as §1
# [28] = tested on: Canis familiaris; test: Increase in blood pressure in dog at 50 ug/kg, iv by cardiotachometer; assay type: functional, Canis lupus familiaris; in short: as §2
# [29] = organism: Rattus norvegicus; test: Toxicity in Sprague-Dawley rat assessed as sniffing at 12.5 to 50 ug injection into nucleus accumbens; assay type: organism-based; settings: in vivo, other; in short: as §1
# [30] = tested on: Canis familiaris; test: Increase in heart rate in dog assessed as beats at 50 ug/kg, iv by cardiotachometer; assay type: functional, Canis lupus familiaris; in short: as §2
# [31] = tested on: Columbidae; test: Inhibition of apomorphine-induced pecking in pigeon; assay type: functional; in short: as §7
# [32] = organism: Rattus norvegicus; test: Toxicity in Sprague-Dawley rat assessed as hyperactivity treated bilateral injection into nucleus accumbens at > 6.25 ug; assay type: organism-based; settings: in vivo, other; in short: as §1
# [33] = tested on: Canis familiaris; test: Increase in ionotrophic response in dog following field stimulation at 1 mg/kg, iv by cardiotachometer; assay type: functional, organism-based; design: dose 1 mg/kg; settings: Canis lupus familiaris; in short: as §4
# [34] = tested on: Canis familiaris; test: Increase in ionotrophic response in iv dosed dog following field stimulation assessed as minimum effective dose by cardiotachometer; assay type: functional, Canis lupus familiaris; design: unit not given here; in short: as §4
# [35] = tested on: Canis familiaris; test: Increase in blood pressure in dog at 0.5 mg/kg, iv by cardiotachometer; assay type: functional, Canis lupus familiaris; in short: as §2
# [36] = tested on: Canis familiaris; test: Increase in resting heart rate in dog at 0.5 mg/kg, iv by cardiotachometer; assay type: functional, organism-based; design: dose 0.5 mg/kg; settings: Canis lupus familiaris; in short: as §2
# [37] = tested on: Canis familiaris; test: Increase in heart rate in dog at 1 mg/kg, iv by cardiotachometer; assay type: functional, organism-based; design: dose 1 mg/kg; settings: Canis lupus familiaris; in short: as §2
# [38] = tested on: Mus musculus; test: Toxicity in albino B.K.W mouse assessed as stereotyped head and limb movement at 40 to 80 mg/kg, sc; assay type: organism-based; design: dose 40-80 mg/kg, route subcutaneous; settings: in vivo; in short: as §3
Structure (SMILES),Activity [3],Activity [4],inhibition [5],Activity [7],Activity [9],inhibition [10],Activity [12],Activity [15],Activity [17],inhibition [19],Activity [27],other results
Br.CCCNC(C)Cc1ccc(O)c(O)c1 (racemic),Non-toxic,Non-toxic,inactive,inactive,Non-toxic,inactive,inactive,Non-toxic,Non-toxic,inactive,,Activity [1]: Toxic; Activity [2]: 35 bpm; Activity [6]: Non-toxic; Activity [8]: Toxic; Activity [11]: Toxic; Activity [13]: Active; Activity [14]: Non-toxic; Activity [16]: Toxic; Activity [18]: Toxic; Activity [20]: Toxic; Activity [21]: 35%; Activity [22]: Toxic
COc1cc(CC(C)N)c(OC)cc1C (stereo unspecified),,,,,,,,,,,,inhibition [23]: Active
CN1CCc2cccc3c2[C@H]1Cc1ccc(O)c(O)c1-3,,,,,,,,,,,,Activity [24]: Active
C[C@H](N)Cc1ccccc1,,,,,,,,,,,,Activity [25]: Active
Br.CCNC(C)Cc1ccc(O)c(O)c1 (racemic),Non-toxic,Non-toxic,inactive,inactive,Non-toxic,inactive,,Non-toxic,Non-toxic,inactive,Toxic,Activity [26]: Toxic
Br.CC(N)Cc1ccc(O)c(O)c1 (racemic),Non-toxic,Non-toxic,inactive,inactive,Non-toxic,inactive,inactive,Non-toxic,Non-toxic,inactive,,Activity [1]: Toxic; Activity [28]: 80%; Activity [6]: Non-toxic; Activity [29]: Toxic; Activity [13]: Active; Activity [14]: Non-toxic; Activity [18]: Toxic; Activity [30]: 50 bpm; Activity [20]: Toxic; inhibition [31]: Active; Activity [32]: Toxic
Br.CCCN(CCC)C(C)Cc1ccc(O)c(O)c1 (racemic),Non-toxic,Non-toxic,inactive,inactive,Non-toxic,inactive,inactive,Non-toxic,Non-toxic,inactive,Toxic,Activity [33]: Active; MED [34]: 20; Activity [29]: Toxic; Activity [35]: <=10 mmHg; Activity [36]: inactive; Activity [37]: Active
Br.CCN(CC)C(C)Cc1ccc(O)c(O)c1 (racemic),Non-toxic,Non-toxic,inactive,inactive,Non-toxic,inactive,,Non-toxic,Non-toxic,inactive,Toxic,Activity [8]: Non-toxic; Activity [35]: <=10 mmHg; Activity [11]: Non-toxic; inhibition [31]: Active; Activity [36]: inactive; Activity [22]: Non-toxic; Activity [38]: Toxic
